Reference: ChEMBL document CHEMBL4043246, “Discovery of novel [1,2,4]triazolo[4,3-a]quinoxaline aminophenyl derivatives as BET inhibitors for cancer treatment” (Bioorg Med Chem Lett, 2017)

Tests used:
[1] = molecular target: Bromodomain-containing protein 4 (Homo sapiens, UniProt O60885); assay: Inhibition of BRD4 BD1-BD2 (unknown origin) using tetraacetylated histone peptide as substrate after 2 hrs by alphascreen assay
[2] = Antiproliferative activity against human TY82 cells; type: functional, cell-based
[3] = test system: THP-1; assay: Antiproliferative activity against human THP1 cells; type: functional, cell-based
[4] = Stability in mouse liver microsomes assessed as parent compound remaining after 30 mins; type: ADME, microsome; conditions: read-out: Stability
In short: (§1)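 Incubated in vitro with mouse, rat or human liver microsomes for 30 minutes. Result expressed as percent of parent compound remaining.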

[5] = Stability in rat liver microsomes assessed as parent compound remaining after 30 mins; type: ADME, microsome; conditions: read-out: Stability; in short: as §1
[6] = Stability in human liver microsomes assessed as parent compound remaining after 30 mins; type: ADME, microsome; conditions: read-out: Stability; in short: as §1
[7] = Half life in rat at 2 mg/kg, iv; type: ADME, organism-based; conditions: in vivo
In short: (§2)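 Rat pharmacokinetics with single intravenous (2 mg/kg) or oral (5 or 20 mg/kg) dosing. Terminal half-life is reported in hours.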

[8] = AUCt in rat at 2 mg/kg, iv; type: ADME, organism-based; conditions: in vivo
In short: (§3)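 Rat pharmacokinetics with single dosing, either intravenous at 2 mg/kg or oral at 5 or 20 mg/kg. AUC is reported both to the last time point (AUCt) and extrapolated to infinity, in ug.hr/mL.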

[9] = AUCinfinity in rat at 2 mg/kg, iv; type: ADME, organism-based; design: dose 2 mg/kg, time infinity, route intravenous; conditions: in vivo; in short: as §3
[10] = Clearance in rat at 2 mg/kg, iv; type: ADME, organism-based; conditions: in vivo
[11] = Volume of distribution at steady state in rat at 2 mg/kg, iv; type: ADME, organism-based; conditions: in vivo, read-out: Vdss
In short: (§4)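 Rat pharmacokinetics after a single intravenous dose of 2 mg/kg or oral doses of 5 mg/kg and 20 mg/kg. Reported parameters are Tmax, Cmax, T1/2, AUCt, AUC∞, CL, Vss and F(%). CL, Vss and F come from the intravenous/oral 2 and 5 mg/kg arms.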

[12] = test system: Rattus norvegicus; assay: Tmax in rat at 5 mg/kg, po; type: ADME, organism-based; conditions: in vivo; in short: as §4
[13] = test system: Rattus norvegicus; assay: Cmax in rat at 5 mg/kg, po; type: ADME, organism-based; design: dose 5 mg/kg, route oral; conditions: in vivo
In short: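 Peak plasma level after single oral dosing in rat at 5 or 20 mg/kg. Cmax is given in mg/mL as printed, with Tmax in hours.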

[14] = test system: Rattus norvegicus; assay: Half life in rat at 5 mg/kg, po; type: ADME, organism-based; conditions: in vivo; in short: as §2
[15] = AUCt in rat at 5 mg/kg, po; type: ADME, organism-based; conditions: in vivo; in short: as §3
[16] = test system: Rattus norvegicus; assay: AUCinfinity in rat at 5 mg/kg, po; type: ADME, organism-based; design: dose 5 mg/kg, time infinity, route oral; conditions: in vivo; in short: as §3
[17] = Oral bioavailability in rat at 5 mg/kg; type: ADME, organism-based; conditions: in vivo; in short: as §4

IC50 [1] | SMILES | IC50 [2] | other results
6400 nM | Cc1nnc2c(Nc3ccc(NC(=O)OC(C)(C)C)cc3)nc3ccccc3n12 | > 10000 nM | 
640 nM | Cc1nnc2c(Nc3cccc(CNC(=O)c4ccccc4)c3)nc3ccccc3n12 | 8600 nM | 
2700 nM | Cc1nnc2c(Nc3ccc(CNC(=O)OC(C)(C)C)cc3)nc3ccccc3n12 | > 10000 nM | 
160 nM | CCOC(=O)NCc1cccc(Nc2nc3ccccc3n3c(C)nnc23)c1 | > 10000 nM | IC50 [3]: > 10000 nM
1500 nM | Cc1nnc2c(Nc3cccc(CNC(=O)OC(C)(C)C)c3)nccn12 | > 10000 nM | 
> 10000 nM | CC(C)(C)OC(=O)NCc1cccc(Nc2nc3ccccc3n3c(C(F)(F)F)nnc23)c1 |  | 
17 to 68 nM | Cc1nnc2c(Nc3cccc(CNC(=O)OC(C)(C)C)c3)nc3ccccc3n12 | 2500 to 7100 nM | IC50 [3]: 3400 nM; remaining at 0.5 h [4]: 0.12%; remaining at 0.5 h [5]: 0.19%; remaining at 0.5 h [6]: 27%; half-life [7]: 0.72 h; AUC(0-t) [8]: 4020 ng·h/mL; AUC(0-inf) [9]: 4020 ng·h/mL; clearance [10]: 8.33 mL/min/kg; Vd [11]: 0.46 L/kg; Tmax [12]: 3.42 h; Cmax [13]: 340 ng/mL; t1/2 [14]: 3.69 h; AUC(0-t) [15]: 2110 ng·h/mL; AUC [16]: 2390 ng·h/mL; bioavailability [17]: 20.9%
350 nM | Cc1nnc2c(Nc3cccc(CN)c3)nc3ccccc3n12 | > 10000 nM | 
 | CCNC(=O)C[C@@H]1N=C(c2ccc(Cl)cc2)c2cc(OC)ccc2-n2c(C)nnc21 [MOLIBRESIB] | 390 nM | IC50 [3]: 290 nM
200 nM | CCC(=O)NCc1cccc(Nc2nc3ccccc3n3c(C)nnc23)c1 | 7600 nM | 
> 10000 nM | CC(C)(C)OC(=O)NCc1cccc(Nc2nc3ccccc3n3cnnc23)c1 |  | 
 | Cc1sc2c(c1C)C(c1ccc(Cl)cc1)=N[C@@H](CC(=O)Nc1ccc(O)cc1)c1nnc(C)n1-2 [BIRABRESIB] | 67 nM | IC50 [3]: 33 nM
530 nM | CC(=O)NCc1cccc(Nc2nc3ccccc3n3c(C)nnc23)c1 | > 10000 nM | 
120 nM | Cc1nnc2c(Nc3cccc(NC(=O)OC(C)(C)C)c3)nc3ccccc3n12 | > 10000 nM | 
> 10000 nM | CC(C)(C)OC(=O)NCc1cccc(Nc2nc3ccccc3n3c(-c4ccccc4)nnc23)c1 |  | 
> 10000 nM | CCc1nnc2c(Nc3cccc(CNC(=O)OC(C)(C)C)c3)nc3ccccc3n12 |  | 
97 nM | Cc1nnc2c(Nc3cccc(CNC(=O)C(C)(C)C)c3)nc3ccccc3n12 | > 10000 nM | 
